ChEMBL document CHEMBL1148356, “Synthesis and biological evaluation of 3-heterocyclyl-7,8,9,10-tetrahydro-(7,10-ethano)-1,2,4-triazolo[3,4-a]phthalazines and analogues as subtype-selective inverse agonists for the GABA(A)alpha5 benzodiazepine binding site” (J Med Chem, 2004)
Active and inactive are the calls of the source. The calls are words filed in the database; no cut-off is given here.

Legend:
[1] = biological target: GABA A receptor alpha-4/beta-3/gamma-2 (Homo sapiens, UniProt P18507+P28472+P48169); test: Inhibition of [3H]-Ro-15-1788 binding to human alpha-4-beta-3-gamma-2 GABA-A receptor expressed in L(tk-) cells; type: cell-based
[2] = biological target: T1, GABA-A receptor; alpha-2/beta-3/gamma-2 (Homo sapiens) (UniProt P18507+P28472+P47869); test: Percent maximum change in electrophysiological response in Xenopus oocytes expressing alpha-2-beta-3-gamma-2 GABA-A receptor; type: functional, cell-based; settings: Oocyte
Outline: (§1)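 Two-electrode voltage clamp on Xenopus oocytes injected with human GABA-A subunit cDNAs, 24-72 h expression, perfused with modified Barth's medium at pH 7.5, clamped between -40 and -70 mV. The GABA EC20 was titrated against a 3 mM GABA maximum. […] Result is % change of control current, mean ± SE of ≥4 oocytes.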

[3] = biological target: GABA-A receptor; alpha-3/beta-3/gamma-2 (Homo sapiens) (UniProt P18507+P28472+P34903); test: Percent maximum change in electrophysiological response in Xenopus oocytes expressing alpha-3-beta-3-gamma-2 GABA-A receptor; type: functional, cell-based; settings: Oocyte; outline: as §1
[4] = biological target: T1, GABA-A receptor; alpha-2/beta-3/gamma-2 (Homo sapiens); test: Percent change in electrophysiological response in Xenopus oocytes expressing Alpha2-beta3-gamma2 GABA-A receptor; type: functional, cell-based; settings: Oocyte; outline: as §1
[5] = biological target: T2, GABA-A receptor; alpha-1/beta-3/gamma-2 (Homo sapiens) (UniProt P14867+P18507+P28472); test: Percent maximum change in electrophysiological response in Xenopus oocytes expressing alpha-1-beta-3-gamma-2 GABA-A receptor; type: functional, cell-based; settings: Oocyte; outline: as §1
[6] = biological target: T3, GABA-A receptor; alpha-5/beta-3/gamma-2 (Homo sapiens) (UniProt P18507+P28472+P31644); test: Percent maximum change in electrophysiological response in Xenopus oocytes expressing alpha-5-beta-3-gamma-2 GABA-A receptor; type: functional, cell-based; settings: Oocyte; outline: as §1
[7] = biological target: T4, GABA-A receptor; alpha-3/beta-3/gamma-2 (Homo sapiens, UniProt P18507+P28472+P34903); test: Binding affinity towards human gamma-aminobutyric-acid A receptor alpha-3-beta-3-gamma-2 using [3H]Ro-151788 expressed in L(tk-) cells; type: cell-based
T4 sequence (P18507 whole entry): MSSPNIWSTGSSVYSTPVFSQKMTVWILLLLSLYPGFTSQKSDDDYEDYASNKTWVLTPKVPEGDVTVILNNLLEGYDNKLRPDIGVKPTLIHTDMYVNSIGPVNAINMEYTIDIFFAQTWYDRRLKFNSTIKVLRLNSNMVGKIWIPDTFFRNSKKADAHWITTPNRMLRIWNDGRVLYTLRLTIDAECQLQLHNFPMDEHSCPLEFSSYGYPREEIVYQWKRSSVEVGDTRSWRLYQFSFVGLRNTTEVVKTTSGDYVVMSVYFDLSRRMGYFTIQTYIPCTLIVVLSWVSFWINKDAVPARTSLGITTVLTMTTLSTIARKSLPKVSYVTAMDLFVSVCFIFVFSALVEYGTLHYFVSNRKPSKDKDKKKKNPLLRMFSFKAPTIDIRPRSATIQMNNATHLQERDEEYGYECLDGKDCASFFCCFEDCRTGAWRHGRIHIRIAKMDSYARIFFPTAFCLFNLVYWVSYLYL
T4 sequence (P28472 whole entry): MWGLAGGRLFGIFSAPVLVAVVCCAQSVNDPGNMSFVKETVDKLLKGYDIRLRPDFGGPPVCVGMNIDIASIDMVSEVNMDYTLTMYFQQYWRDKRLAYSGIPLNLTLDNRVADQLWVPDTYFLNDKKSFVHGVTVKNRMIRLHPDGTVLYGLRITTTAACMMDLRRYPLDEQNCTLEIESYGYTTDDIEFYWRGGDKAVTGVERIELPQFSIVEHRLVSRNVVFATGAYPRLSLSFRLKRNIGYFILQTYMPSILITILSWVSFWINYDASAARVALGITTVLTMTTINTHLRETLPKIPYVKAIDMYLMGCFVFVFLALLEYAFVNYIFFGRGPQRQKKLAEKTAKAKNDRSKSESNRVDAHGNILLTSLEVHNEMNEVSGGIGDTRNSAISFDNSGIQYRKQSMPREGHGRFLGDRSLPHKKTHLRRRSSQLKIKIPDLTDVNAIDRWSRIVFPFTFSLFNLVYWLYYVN
T4 sequence (P34903 whole entry): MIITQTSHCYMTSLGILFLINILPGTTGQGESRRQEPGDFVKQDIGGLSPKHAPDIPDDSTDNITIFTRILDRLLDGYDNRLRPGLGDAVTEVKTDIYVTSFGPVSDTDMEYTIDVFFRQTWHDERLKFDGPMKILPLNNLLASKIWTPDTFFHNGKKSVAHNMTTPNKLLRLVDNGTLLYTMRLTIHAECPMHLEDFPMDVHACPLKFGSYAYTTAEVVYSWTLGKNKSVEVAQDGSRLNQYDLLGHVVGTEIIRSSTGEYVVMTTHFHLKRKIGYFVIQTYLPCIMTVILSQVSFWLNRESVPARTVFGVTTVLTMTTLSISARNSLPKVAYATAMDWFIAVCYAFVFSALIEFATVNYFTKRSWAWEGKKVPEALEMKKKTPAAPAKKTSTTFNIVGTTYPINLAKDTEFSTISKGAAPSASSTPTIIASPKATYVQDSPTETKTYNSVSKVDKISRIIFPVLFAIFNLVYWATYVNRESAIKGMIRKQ

[8] = biological target: T2, GABA-A receptor; alpha-1/beta-3/gamma-2 (Homo sapiens); test: Percent change in electrophysiological response in Xenopus oocytes expressing Alpha1-beta3-gamma2 GABA-A receptor; type: functional, cell-based; settings: Oocyte; outline: as §1
[9] = system: Rattus norvegicus; test: Tested for cognitive performance in rats in delayed matching-to-place version of water maze test at 1 mg/kg p.o.; Significant enhancement in performance; type: functional, organism-based; parameters: dose 1 mg/kg
[10] = biological target: T5, GABA-A receptor; alpha-2/beta-3/gamma-2 (Homo sapiens, UniProt P18507+P28472+P47869); test: Binding affinity towards human gamma-aminobutyric-acid A receptor alpha-2-beta-3-gamma-2 using [3H]Ro-151788 expressed in L(tk-) cells; type: cell-based
T5 sequence (P18507 whole entry): T4 sequence (P18507 whole entry)
T5 sequence (P28472 whole entry): T4 sequence (P28472 whole entry)
T5 sequence (P47869 whole entry): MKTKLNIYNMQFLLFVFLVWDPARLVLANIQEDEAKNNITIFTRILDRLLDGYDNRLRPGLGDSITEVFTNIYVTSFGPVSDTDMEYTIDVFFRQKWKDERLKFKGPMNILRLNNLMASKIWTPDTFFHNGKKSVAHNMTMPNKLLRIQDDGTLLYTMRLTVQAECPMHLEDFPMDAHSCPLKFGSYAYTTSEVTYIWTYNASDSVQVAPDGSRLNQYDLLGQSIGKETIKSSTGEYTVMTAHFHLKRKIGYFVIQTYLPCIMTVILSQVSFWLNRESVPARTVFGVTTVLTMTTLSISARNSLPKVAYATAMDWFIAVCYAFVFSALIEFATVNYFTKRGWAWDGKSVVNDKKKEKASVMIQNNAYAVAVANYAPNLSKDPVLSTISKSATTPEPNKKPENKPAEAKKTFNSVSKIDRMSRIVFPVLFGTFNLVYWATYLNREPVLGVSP

[11] = biological target: T3, GABA-A receptor; alpha-5/beta-3/gamma-2 (Homo sapiens); test: Percent change in electrophysiological response in Xenopus oocytes expressing Alpha-5-beta-3-gamma-2 GABA-A receptor; type: functional, cell-based; settings: Oocyte; outline: as §1

Chain of GABA A receptor alpha-4/beta-3/gamma-2 (P48169 whole entry, one chain of several): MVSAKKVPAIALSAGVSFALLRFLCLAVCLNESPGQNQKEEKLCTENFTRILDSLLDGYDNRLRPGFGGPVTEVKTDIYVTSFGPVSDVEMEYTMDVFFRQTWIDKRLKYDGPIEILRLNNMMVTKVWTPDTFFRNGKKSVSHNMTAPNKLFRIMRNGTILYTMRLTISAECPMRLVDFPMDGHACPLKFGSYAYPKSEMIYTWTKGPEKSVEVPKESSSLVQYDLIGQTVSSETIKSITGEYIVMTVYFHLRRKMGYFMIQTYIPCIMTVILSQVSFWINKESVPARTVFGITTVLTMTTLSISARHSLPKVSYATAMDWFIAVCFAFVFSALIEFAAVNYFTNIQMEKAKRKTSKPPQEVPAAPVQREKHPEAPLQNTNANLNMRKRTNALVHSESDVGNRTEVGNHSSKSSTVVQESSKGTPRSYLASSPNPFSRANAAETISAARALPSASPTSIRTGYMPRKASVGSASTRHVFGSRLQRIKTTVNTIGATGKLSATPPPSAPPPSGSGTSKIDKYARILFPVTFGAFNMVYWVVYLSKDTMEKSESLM

- Ki [1]: 244 nM
- Efficacy [2]: -7%
- Efficacy [3]: -17%
- Efficacy [4]: 15%
- Efficacy [5]: -14%
- Efficacy [6]: -45%
- Ki [7]: 1.4 nM
- Efficacy [8]: -2%
- Ki [10]: 2.7 nM
- Efficacy [11]: -46%
SMILES: Cc1cc(-c2nnc3c4ccccc4c(OCc4ccccn4)nn23)no1
- Activity [9]: Active
